Reference: ChEMBL document CHEMBL2062438, “Probing the structural requirements for vitamin D3 inhibition of the hedgehog signaling pathway” (Bioorg Med Chem Lett, 2012)

Columns and labels:
[1] = biological target: Protein smoothened (Homo sapiens) (UniProt Q99835); test: Inhibition of SMO expressed in mouse C3H10T1/2 cells assessed as down-regulation of Gli1 mRNA expression at 5 uM after 24 hrs by RT-PCR analysis relative to oxysterol; type: cell-based; design: scale not given: the % may be the effect or the level left; conditions: C3H 10T1/2
Protein smoothened (Homo sapiens), sequence (Q99835 whole entry): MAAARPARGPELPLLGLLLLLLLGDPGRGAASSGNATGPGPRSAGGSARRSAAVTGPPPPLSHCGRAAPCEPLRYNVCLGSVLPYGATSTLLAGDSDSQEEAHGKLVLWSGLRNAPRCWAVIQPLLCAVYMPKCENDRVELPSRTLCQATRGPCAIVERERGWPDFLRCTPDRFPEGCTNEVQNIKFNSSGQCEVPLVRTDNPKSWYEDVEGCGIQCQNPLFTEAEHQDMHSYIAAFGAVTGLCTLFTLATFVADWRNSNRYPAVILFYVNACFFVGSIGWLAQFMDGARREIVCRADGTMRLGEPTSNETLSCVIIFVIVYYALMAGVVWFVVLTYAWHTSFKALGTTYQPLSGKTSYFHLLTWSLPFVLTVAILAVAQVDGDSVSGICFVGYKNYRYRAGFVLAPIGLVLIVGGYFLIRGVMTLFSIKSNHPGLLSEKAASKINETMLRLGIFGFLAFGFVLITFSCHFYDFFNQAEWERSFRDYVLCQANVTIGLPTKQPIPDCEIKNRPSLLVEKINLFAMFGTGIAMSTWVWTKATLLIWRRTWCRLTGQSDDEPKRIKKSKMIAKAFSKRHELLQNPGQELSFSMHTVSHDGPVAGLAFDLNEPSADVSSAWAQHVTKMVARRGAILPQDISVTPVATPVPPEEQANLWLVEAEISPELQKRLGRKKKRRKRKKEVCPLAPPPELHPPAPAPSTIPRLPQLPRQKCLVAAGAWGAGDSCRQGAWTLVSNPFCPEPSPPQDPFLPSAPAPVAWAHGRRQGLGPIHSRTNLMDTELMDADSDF
Procedure, shortened: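 Hh-dependent C3H10T1/2 cells, with the pathway activated by oxysterol, co-treated with analogue at 5 µM for 24 h. Endogenous Gli1 mRNA is reported as % of the oxysterol control, set at 100%.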

[2] = Upregulation of CYP24A1 mRNA expression in human U87MG cells at 10 uM after 24 hrs by RT-PCR analysis relative to DMSO-treated control; type: functional, cell-based; conditions: U-87MG ATCC
HT-29 [3] = test: Upregulation of CYP24A1 mRNA expression in human HT-29 cells at 10 uM after 24 hrs by RT-PCR analysis relative to DMSO-treated control; type: functional
Vitamin D3 receptor [4] = biological target: T1, Vitamin D3 receptor (Homo sapiens, UniProt P11473); test: Binding affinity to full length human VDR expressed in mouse C3H10T1/2 cells assessed as upregulation of CYP24A1 mRNA expression at 5 uM after 24 hrs by RT-PCR analysis relative to control; type: ADME, cell-based; conditions: c3h 10t1/2, 24 h
T1 sequence (P11473 whole entry): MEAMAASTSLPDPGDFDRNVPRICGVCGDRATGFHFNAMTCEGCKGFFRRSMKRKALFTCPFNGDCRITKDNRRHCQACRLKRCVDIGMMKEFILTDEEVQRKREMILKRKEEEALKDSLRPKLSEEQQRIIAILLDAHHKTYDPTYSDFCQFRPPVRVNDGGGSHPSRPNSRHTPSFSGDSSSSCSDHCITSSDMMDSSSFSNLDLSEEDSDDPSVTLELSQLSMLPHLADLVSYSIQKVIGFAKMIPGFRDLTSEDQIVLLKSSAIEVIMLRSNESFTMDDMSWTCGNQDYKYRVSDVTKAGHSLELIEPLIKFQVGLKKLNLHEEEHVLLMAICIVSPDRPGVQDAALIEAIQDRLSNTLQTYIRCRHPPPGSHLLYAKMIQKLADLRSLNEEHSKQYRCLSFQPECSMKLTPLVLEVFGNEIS
Procedure, shortened: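 Mouse C3H10T1/2 cells treated with analogue at 5 µM for 24 h. Cyp24A1 mRNA was measured and expressed relative to DMSO control, which was set to 1.0.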

Vitamin D3 receptor [5] = biological target: T1, Vitamin D3 receptor; test: Binding affinity to full length human VDR by fluorescence polarization-based competitive assay; type: ADME
Procedure, shortened: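 Competitive fluorescence polarization binding using full-length human VDR and a tight-binding fluorescent VDR ligand; analogues tested at 50 and 100 µM.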

HT-29 [6] = test: Growth inhibition of human HT-29 cells overexpressing VDR gene after 72 hrs by MTS assay; type: functional; conditions: HT-29, 72 h
Procedure, shortened: (§1)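 Cells seeded at 3000/well, incubated overnight at 37 °C in 5% CO2, then treated in triplicate at varying concentrations in 1% DMSO final for 72 h. Viable cells read by MTS. GI50 given as mean ± SEM of at least two separate experiments.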

[7] = Down-regulation of Gli1 mRNA expression in human U87MG cells at 10 uM after 24 hrs by RT-PCR analysis relative to DMSO-treated control; type: functional, cell-based; conditions: U-87MG ATCC
[8] = Growth inhibition of human U87MG cells after 72 hrs by MTS assay; type: functional, U-87MG ATCC; conditions: U-87 MG; procedure, shortened: as §1
HT-29 [9] = test: Down-regulation of Gli1 mRNA expression in human HT-29 cells at 10 uM after 24 hrs by RT-PCR analysis relative to DMSO-treated control; type: functional
U-87 MG = test: Ratio of CYP24A1 mRNA upregulation in human […] cells to upregulation of CYP24A1 mRNA in human U87MG cells; type: functional, U-87MG ATCC

Row | Compound | Activity [1] | fold change (FC) [2] | fold change (FC) (HT-29 [3]) | Activity (Vitamin D3 receptor [4]) | Activity (Vitamin D3 receptor [5]) | GI50 (HT-29 [6]) | fold change (FC) [7] | GI50 [8] | fold change (FC) (HT-29 [9]) | Ratio (U-87 MG)
1 | C=C1CC[C@H](O)C/C1=C/C(O)C1(O)CCC[C@]2(C)[C@@H]([C@H](C)CCCC(C)C)CC[C@@H]12 (some centres not stated) | 144% | 0.5 | 1.2 | 6.7 | > 100 µM | > 100 µM | 1.1 | 25.9 µM | 0.9 | –
2 | C=C1CC[C@H](O)C/C1=C/C=C1\CCC[C@]2(C)[C@@H]([C@H](C)CO)CC[C@@H]12 | 80% | 4.8 | 69.1 | 1350 | > 100 µM | > 100 µM | 1 | > 100 µM | 2.7 | –
3 | C=C1CC[C@H](O)C/C1=C\C=C1/CCC[C@]2(C)[C@@H]([C@H](C)CCCC(C)C)CC[C@@H]12 | 69.7% | 33.8 | 27.5 | 43.5 | > 100 µM | > 100 µM | 1.1 | 46 µM | 1.2 | –
4 | C=C1CC[C@H](O)C/C1=C\C=C1/CCC[C@]2(C)[C@@H]([C@H](C)CO)CC[C@@H]12 | 66.7% | 0.8 | 3.3 | 12.5 | > 100 µM | > 100 µM | 0.8 | 88.8 µM | 1.3 | –
5 | C=C1CC[C@H](O)C/C1=C/C=C1\CCC[C@]2(C)[C@@H]([C@H](C)CCCC(C)C)CC[C@@H]12 [CHOLECALCIFEROL] | – | 12.2 | 14697 | 8340 | > 100 µM | 68.5 µM | 0.7 | 23.2 µM | 1.3 | 10000
6 | C[C@H](CO)[C@H]1CC[C@H]2[C@@H](O)CCC[C@]12C | 87.6% | 0.7 | 1 | 4.1 | > 100 µM | > 100 µM | 1 | > 100 µM | 1.2 | –
7 | CC(C)CCC[C@@H](C)[C@H]1CCC2=CCCC[C@@]21C | 111% | 0.5 | 1.1 | 2.3 | > 100 µM | > 100 µM | 1 | > 100 µM | 1.1 | –
8 | C=C1CCC=C/C1=C/C=C1\CCC[C@]2(C)[C@@H]([C@H](C)CCCC(C)C)CC[C@@H]12 | 79.4% | 0.9 | 1.9 | 3 | > 100 µM | > 100 µM | 1 | 48.5 µM | 1.8 | –
9 | CC(C)CCC[C@@H](C)[C@H]1CC[C@H]2[C@@H](O)CCC[C@]12C | 46.4% | 0.4 | 1.1 | 3.6 | > 100 µM | 66.5 µM | 0.7 | 5.7 µM | 1.1 | –
10 | CC(C)CCC[C@@H](C)[C@H]1CC[C@H]2C(=O)CCC[C@]12C | 66.1% | 0.5 | 1 | 3 | > 100 µM | > 100 µM | 0.9 | 12.1 µM | 1.1 | –
11 | CC(C)CCC[C@@H](C)[C@H]1CC[C@H]2C(CCC3C[C@@H](O)CCC3C)CCC[C@]12C (some centres not stated) | 82.1% | 0.8 | 1.4 | 1.5 | > 100 µM | > 100 µM | 0.8 | > 100 µM | 1.4 | –
12 | CC(C)[C@@H](C)/C=C/[C@@H](C)[C@H]1CC[C@H]2[C@@H](O)CCC[C@]12C | 32.1% | 0.3 | 0.7 | 2.3 | > 100 µM | 49.7 µM | 0.8 | 19 µM | 0.9 | –
13 | C=C1CC[C@H](O)C/C1=C/CO | 80.9% | 0.6 | 0.7 | 2 | > 100 µM | > 100 µM | 0.9 | > 100 µM | 0.9 | –
14 | C=C1CC[C@H](O)C/C1=C/C=C1\CCC[C@]2(C)[C@@H]([C@H](C)/C=C/[C@H](C)C(C)C)CC[C@@H]12 [ERGOCALCIFEROL] | 28.1% | 49.6 | 10902 | 2410 | > 100 µM | > 100 µM | 0.9 | 33.7 µM | 1.1 | 25
